Measured values published in ChEMBL document CHEMBL2396601, “Synthesis and antiprotozoal activity of dicationic m-terphenyl and 1,3-dipyridylbenzene derivatives” (J Med Chem, 2013).
Active and inactive are the calls of the source. The rule behind the calls is not given here.

Experiments:
[1] = Selectivity index, ratio of IC50 for rat L6 cells to IC50 for Plasmodium falciparum K1; format: toxicity, cell-based; conditions: for selectivity ratio: L6 cells, read-out: Ratio IC50
In short: (§1)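 Selectivity index is IC50 against L6 rat myoblast cells divided by IC50 against the named parasite.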

Plasmodium falciparum = test: Antiprotozoal activity against chloroquine-resistant Plasmodium falciparum K1 after 48 hrs by [3H]-hypoxanthine incorporation assay; format: functional, organism-based; conditions: Plasmodium falciparum, K1
[2] = Selectivity index, ratio of IC50 for rat L6 cells to IC50 for Trypanosoma brucei rhodesiense STIB900; format: toxicity, cell-based; conditions: for selectivity ratio: L6 cells, read-out: Ratio IC50; in short: as §1
[3] = Selectivity index, ratio of IC50 for rat L6 cells to IC50 for Trypanosoma cruzi Tulahuen C2C4; format: toxicity, cell-based; conditions: read-out: Ratio IC50; in short: as §1
[4] = system: Trypanosoma brucei rhodesiense; test: Antiprotozoal activity against Trypanosoma brucei rhodesiense STIB900 after 72 hrs by Alamar Blue assay; format: functional, organism-based; conditions: Trypanosoma brucei, STIB900, 72 h
In short: (§2)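 Uses T. b. rhodesiense STIB900, T. cruzi Tulahuen C2C4 LacZ intracellular amastigotes, or L6 rat myoblasts depending on line.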

[5] = system: Trypanosoma brucei rhodesiense; test: Antiprotozoal activity against Trypanosoma brucei rhodesiense STIB900 infected in NMRI mouse assessed as host mean survival days at 5 mg/kg, ip qd for 4 days; format: functional; conditions: route intraperitoneal
In short: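 Acute-stage HAT mouse model infected with STIB900. Cure means survival to 60 days after infection with no parasitemia relapse. Mean survival days are counted from infection and use every mouse: relapsed mice, plus cured mice entered as >60 days.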

L6 = test: Cytotoxicity against rat L6 cells after 72 hrs by Alamar Blue assay; format: cell-based; conditions: L6, 72 h; in short: as §2
[6] = system: Trypanosoma brucei rhodesiense; test: Antiprotozoal activity against Trypanosoma brucei rhodesiense STIB900 infected in NMRI mouse assessed as reduction of parasitemia relapse at 5 mg/kg, ip qd for 4 days; format: functional, organism-based; design: dose 5 mg/kg
In short: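 Mouse model of acute (early) stage HAT with T. b. rhodesiense STIB900, groups of 4 mice. Amidines dosed intraperitoneally, 4 daily doses of 5 mg/kg or single doses; prodrugs dosed orally, 4 daily doses of 25 mg/kg. Cure means survival to 60 days after infection with no parasitemia relapse. Mean survival days counts all mice, with cured mice scored as >60 days.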

Trypanosoma cruzi = test: Antiprotozoal activity against intracellular amastigote form of Trypanosoma cruzi Tulahuen C2C4 expressing LacZ infected in rat L6 cells after 48 hrs; format: functional, organism-based; conditions: Tulahuen C2C4, L6, 48 h; in short: as §2
Leishmania amazonensis = test: Antiprotozoal activity against intracellular amastigote form of Leishmania amazonensis infected in CD1 mouse macrophages after 72 hrs by […]; format: functional, organism-based
[7] = Selectivity index, ratio of IC50 for rat L6 cells to IC50 for Leishmania amazonensis; format: toxicity, cell-based; conditions: read-out: Ratio IC50; in short: as §1

Question: With `CC(C)NC(=N)c1ccc(-c2cccc(-c3ccc(C(=N)NC(C)C)cc3)c2)cc1.Cl.Cl` as the compound, how does the selectivity ratio [1] read?
Answer: 6580

Question: What about the IC50 (Plasmodium falciparum) of the same compound?
Answer: 0.016 µM

Question: What about the selectivity ratio [2] of the same compound?
Answer: 2160

Question: What about the selectivity ratio [3] of the same compound?
Answer: < 1

Question: What about the IC50 [4] of the same compound?
Answer: 0.047 µM

Question: And the MSD [5]?
Answer: 13.5 days

Question: And the IC50 (L6)?
Answer: 102 µM

Question: And the Activity [6]?
Answer: inactive

Question: And the IC50 (Trypanosoma cruzi)?
Answer: > 150 µM

Question: What does the source list for `COc1cc(-c2cccc(C(=N)N)c2)cc(-c2cccc(C(=N)N)c2)c1.Cl.Cl`?
Answer: selectivity ratio [1]: 4960; IC50 (Plasmodium falciparum): 0.028 µM; selectivity ratio [2]: 4700; selectivity ratio [3]: 2; IC50 [4]: 0.029 µM; MSD [5]: 10 days; IC50 (L6): 137 µM; Activity [6]: inactive; IC50 (Trypanosoma cruzi): 55.9 µM

Question: For `Cl.Cl.N=C(N)c1cccc(-c2cccc(-c3cccc(C(=N)N)c3)c2)c1`, which selectivity ratio [1] is on record?
Answer: 3320

Question: And the IC50 (Plasmodium falciparum)?
Answer: 0.038 µM

Question: What about the selectivity ratio [2] of the same compound?
Answer: 2270

Question: What about the selectivity ratio [3] of the same compound?
Answer: 4

Question: What about the IC50 [4] of the same compound?
Answer: 0.055 µM

Question: What about the MSD [5] of the same compound?
Answer: 18.5 days

Question: And the IC50 (L6)?
Answer: 125 µM

Question: And the Activity [6]?
Answer: inactive

Question: And the IC50 (Trypanosoma cruzi)?
Answer: 35 µM

Question: What does the source list for `Cl.Cl.N=C(N)c1ccc(-c2cccc(-c3cccc(C(=N)N)c3)c2)cc1`?
Answer: selectivity ratio [1]: 1950; IC50 (Plasmodium falciparum): 0.015 µM; selectivity ratio [2]: 544; selectivity ratio [3]: 1; IC50 [4]: 0.052 µM; MSD [5]: 34.75 days; IC50 (L6): 28.5 µM; Activity [6]: inactive; IC50 (Trypanosoma cruzi): 27.1 µM

Question: For `N=C(N)c1cncc(-c2cccc(-c3cncc(C(=N)N)c3)c2)c1`, which selectivity ratio [1] is on record?
Answer: > 2580

Question: What about the IC50 (Plasmodium falciparum) of the same compound?
Answer: 0.058 µM

Question: And the selectivity ratio [2]?
Answer: > 285

Question: What about the IC50 [4] of the same compound?
Answer: 0.527 µM

Question: And the IC50 (L6)?
Answer: > 150 µM

Question: What about the IC50 (Trypanosoma cruzi) of the same compound?
Answer: > 150 µM

Question: Which selectivity ratio [1] does the source give for `c1cc(C2=NCCN2)cc(-c2cccc(-c3cccc(C4=NCCN4)c3)c2)c1` here?
Answer: 51

Question: What about the IC50 (Plasmodium falciparum) of the same compound?
Answer: 0.619 µM

Question: What about the selectivity ratio [2] of the same compound?
Answer: 20

Question: What about the selectivity ratio [3] of the same compound?
Answer: 2

Question: What about the IC50 [4] of the same compound?
Answer: 1.6 µM

Question: What about the IC50 (L6) of the same compound?
Answer: 31.7 µM

Question: What about the IC50 (Trypanosoma cruzi) of the same compound?
Answer: 20.4 µM

Question: Which MSD [5] does the source give for `Nc1nc(N)nc(Nc2ccc([As]3SCC(CO)S3)cc2)n1` (stereo unspecified) [MELARSOPROL] here?
Answer: >60 days

Question: And the Activity [6]?
Answer: Active

Question: Which results are given for `C[C@@H]1CC[C@H]2[C@@H](C)C(=O)O[C@@H]3O[C@@]4(C)CC[C@@H]1[C@]32OO4` [ARTEMISININ]?
Answer: selectivity ratio [1]: 34900; IC50 (Plasmodium falciparum): 0.004 µM; IC50 (L6): 150 µM

Question: With `N=C(N)c1ccc(OCCCCCOc2ccc(C(=N)N)cc2)cc1` [PENTAMIDINE] as the compound, how does the MSD [5] read?
Answer: >38 days

Question: Which results are given for `CC(C)NC(=N)c1cccc(-c2cccc(-c3cccc(C(=N)NC(C)C)c3)c2)c1`?
Answer: selectivity ratio [1]: > 4190; IC50 (Plasmodium falciparum): 0.031 µM; selectivity ratio [2]: > 243; selectivity ratio [3]: > 1; IC50 [4]: 0.617 µM; IC50 (L6): > 150 µM; IC50 (Trypanosoma cruzi): 141 µM

Question: Which IC50 (Leishmania amazonensis) does the source give for `C[C@@H]1[C@H](O)[C@@H](C)/C=C/C=C/C=C/C=C/C=C/C=C/C=C/[C@H](O[C@@H]2O[C@H](C)[C@@H](O)[C@H](N)[C@@H]2O)C[C@@H]2O[C@](O)(C[C@@H](O)C[C@@H](O)[C@H](O)CC[C@@H](O)C[C@@H](O)CC(=O)O[C@H]1C)C[C@H](O)[C@H]2C(=O)O` [AMPHOTERICIN B] here?
Answer: 0.124 µM

Question: Which results are given for `CC1(C)CN=C(c2ccc(-c3cccc(-c4ccc(C5=NCC(C)(C)CN5)cc4)c3)cc2)NC1`?
Answer: selectivity ratio [1]: 49300; IC50 (Plasmodium falciparum): 0.002 µM; selectivity ratio [2]: 871; selectivity ratio [3]: < 1; IC50 [4]: 0.14 µM; IC50 (L6): 122 µM; IC50 (Trypanosoma cruzi): 151 µM

Question: What does the source list for `CC(=O)O.N=C(N)c1ccc(-c2cccc(-c3ccc(C(=N)N)cn3)c2)nc1`?
Answer: Ratio IC50 ([1]; l6): > 3339; IC50 (Plasmodium falciparum): 0.045 µM; Ratio IC50 ([2]; l6): > 6856; IC50 [4]: 0.022 µM; MSD [5]: >60 days; IC50 (L6): > 150 µM; IC50 (Trypanosoma cruzi): > 150 µM

Question: For `CCN(CC)CCCC(C)Nc1ccnc2cc(Cl)ccc12` (stereo unspecified) [CHLOROQUINE], which IC50 (L6) is on record?
Answer: 76.5 µM

Question: Which results are given for `N=C(Nc1cccc(-c2cc(Cl)cc(-c3cccc(NC(=N)c4ccccc4)c3)c2)c1)c1ccccc1`?
Answer: selectivity ratio [1]: 58; IC50 (Plasmodium falciparum): 0.071 µM; selectivity ratio [2]: 8; selectivity ratio [3]: 2; IC50 [4]: 0.533 µM; IC50 (Leishmania amazonensis): 2.43 µM; selectivity ratio [7]: 2; IC50 (L6): 4.1 µM; IC50 (Trypanosoma cruzi): 2.09 µM

Question: Which results are given for `CC(C)Oc1cc(NC(=N)c2ccccn2)ccc1-c1cc(Cl)cc(-c2ccccc2)c1`?
Answer: selectivity ratio [1]: < 1; IC50 (Plasmodium falciparum): > 10 µM; selectivity ratio [2]: < 1; selectivity ratio [3]: 2; IC50 [4]: 32.4 µM; IC50 (Leishmania amazonensis): 0.933 µM; selectivity ratio [7]: 10; IC50 (L6): 9.69 µM; IC50 (Trypanosoma cruzi): 4.18 µM
